Source: ChEMBL document CHEMBL1136963, “Sesterterpenes as tubulin tyrosine ligase inhibitors. First insight of structure-activity relationships and discovery of new lead” (J Med Chem, 2009)
Active and inactive are the calls of the source. No cut-off for these calls is given here.

Legend:
Albumin = Albumin (Bos taurus, UniProt P02769); assay: Binding affinity to bovine serum albumin by surface plasmon resonance; assay type: ADME; conditions: cattle, isolated protein
Outline: (§1)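 Biacore SPR. TTL and BSA each amine-coupled (100 µg/mL in 10 mM sodium acetate, pH 5.0) to 8-12 kRU, with an unmodified reference surface. Running buffer 10 mM NaH2PO4, 150 mM NaCl, 0.5% DMSO, pH 7.4. Five-point 2-fold series, typically 0.05-10 µM, in triplicate. 25 °C, 50 µL/min, 60 s association, 200 s dissociation. Double-referenced. KD fitted from at least 10 curves.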

J774.A1 = assay: Cytotoxicity against mouse J774A1 cells up to >100 uM after 24 to 48 hrs by MTT assay; assay type: functional, cell-based
Tubulin--tyrosine ligase = molecular target: T1, Tubulin--tyrosine ligase (Homo sapiens, UniProt Q8NG68); assay: Binding affinity to TTL by surface plasmon resonance; outline: as §1
T1 sequence (Q8NG68 whole entry): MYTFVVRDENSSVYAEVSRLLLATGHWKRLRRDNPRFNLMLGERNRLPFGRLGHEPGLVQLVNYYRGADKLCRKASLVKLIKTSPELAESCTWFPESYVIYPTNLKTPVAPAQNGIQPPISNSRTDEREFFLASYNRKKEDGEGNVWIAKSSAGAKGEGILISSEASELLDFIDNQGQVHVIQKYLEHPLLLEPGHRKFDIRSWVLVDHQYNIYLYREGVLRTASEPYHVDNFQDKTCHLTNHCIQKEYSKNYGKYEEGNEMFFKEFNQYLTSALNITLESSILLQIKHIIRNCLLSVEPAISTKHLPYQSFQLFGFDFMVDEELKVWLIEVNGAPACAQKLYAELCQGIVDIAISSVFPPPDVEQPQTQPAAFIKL

HEK293 = assay: Cytotoxicity against HEK293 cells up to >100 uM after 24 to 48 hrs by MTT assay; assay type: functional, cell-based; conditions: Homo sapiens
MCF7 = assay: Cytotoxicity against human MCF7 cells up to >100 uM after 24 to 48 hrs by MTT assay; assay type: functional, cell-based
[1] = molecular target: T2, Tubulin--tyrosine ligase (Homo sapiens) (UniProt Q8NG68); assay: Inhibition of TTL in human MCF7 cells assessed as increase in delta2-tubulin level at 100 uM after 24 to 48 hrs by Western blot; assay type: cell-based
T2 sequence (whole entry): T1 sequence (Q8NG68 whole entry)
Outline: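 MCF-7 cells were grown in DMEM with 10% FBS at 37 °C, 5% CO2, seeded at 4 × 10^5 per well, and treated 24 h later with or without 100 µM compound for 24 and 48 h. NP-40 lysates (20 µg protein, Bradford) were run on 10% SDS-PAGE and blotted. Membranes were probed overnight at 4 °C with rabbit polyclonal anti-Δ2-α-tubulin.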

Sequence of Albumin (P02769 whole entry): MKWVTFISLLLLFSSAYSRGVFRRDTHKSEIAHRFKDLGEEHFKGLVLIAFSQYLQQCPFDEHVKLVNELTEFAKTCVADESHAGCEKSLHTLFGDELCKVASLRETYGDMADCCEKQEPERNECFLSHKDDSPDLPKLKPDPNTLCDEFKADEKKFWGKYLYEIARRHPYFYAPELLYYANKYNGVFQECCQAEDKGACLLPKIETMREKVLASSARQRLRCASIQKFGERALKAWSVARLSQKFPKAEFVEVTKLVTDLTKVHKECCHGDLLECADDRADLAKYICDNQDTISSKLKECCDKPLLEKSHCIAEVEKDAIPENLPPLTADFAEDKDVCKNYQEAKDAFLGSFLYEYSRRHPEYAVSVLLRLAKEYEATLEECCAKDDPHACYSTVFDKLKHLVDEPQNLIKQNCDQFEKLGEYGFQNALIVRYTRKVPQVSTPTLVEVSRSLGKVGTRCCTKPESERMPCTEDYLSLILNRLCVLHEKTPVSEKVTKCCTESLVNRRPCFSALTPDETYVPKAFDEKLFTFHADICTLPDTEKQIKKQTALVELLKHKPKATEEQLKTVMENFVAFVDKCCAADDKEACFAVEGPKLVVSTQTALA

Row | Structure (SMILES) | Activity (Albumin) | Kd (Tubulin--tyrosine ligase) [nM] | Activity [1] | Activity (J774.A1) | Activity (HEK293) | Activity (MCF7)
1 | CC1=CC(=O)O/C1=C\C=C(/C)CC[C@@H]1[C@@]2(C)CCC[C@@](C)(C=O)[C@@H]2[C@@H](O)C[C@@]1(C)O | Not Active | 200 |  | inactive | inactive | inactive
2 | C=C1C[C@H](O)[C@H]2[C@](C)(CO)CCC[C@]2(C)[C@H]1CC/C(C)=C/[C@H](O)[C@H]1OC(=O)C=C1C | Not Active | 2000 |  | inactive | inactive | inactive
3 | C=C(CC[C@@H]1[C@@]2(C)CCC[C@@](C)(CO)[C@@H]2[C@@H](O)C[C@@]1(C)O)[C@@H](O)[C@@H](O)C1OC(=O)C=C1C (stereo in doubt; 23) [listing 2 of 2 here] |  |  |  | inactive | inactive | inactive
4 | CC1=CC(=O)OC1C/C=C(\C)CC[C@@H]1[C@@]2(C)CCC[C@@](C)(C(=O)O)[C@@H]2[C@@H](O)C[C@@]1(C)O (stereo not given in full) | Not Active | 7 |  | inactive | inactive | inactive
5 | CC1=CC(=O)O/C1=C\C=C(/C)CC[C@@H]1[C@@]2(C)CCC[C@@](C)(C(=O)O)[C@@H]2[C@@H](O)C[C@@]1(C)O | Not Active | 93 |  | inactive | inactive | inactive
6 | CC1=CC(=O)O[C@@H]1C/C=C(\C)CC[C@@H]1[C@@]2(C)CCC[C@@](C)(CO)[C@@H]2[C@@H](O)C[C@@]1(C)O | Not Active | 72 |  | inactive | inactive | inactive
7 | CC1=CC(=O)O[C@@H]1[C@@H](O)/C=C(\C)CC[C@@H]1[C@@]2(C)CCC[C@@]3(C)C(=O)O[C@@H](C[C@@]1(C)O)[C@H]23 | Not Active |  | Active | inactive | inactive | inactive
8 | C=C(CC[C@@H]1[C@@]2(C)CCC[C@@](C)(CO)[C@@H]2[C@@H](O)C[C@@]1(C)O)[C@@H](O)[C@@H](O)C1OC(=O)C=C1C (stereo in doubt; 22) |  |  |  | inactive | inactive | inactive
9 | CC1=CC(=O)O/C1=C\C=C(/C)CC[C@@H]1[C@@]2(C)CCC[C@@]3(C)C(=O)O[C@@H](C[C@@]1(C)O)[C@H]23 | Not Active | 150 |  | inactive | inactive | inactive
10 | C=C1C[C@@H]2OC[C@]3(C)CCC[C@](C)([C@H]1CC/C(C)=C/C[C@H]1OC(=O)C=C1C)[C@@H]23 | Not Active | 8700 |  | inactive | inactive | inactive

Second part, led by results:

Row | Activity (Albumin) | Kd (Tubulin--tyrosine ligase) [nM] | Activity [1] | Structure (SMILES) | Activity (J774.A1) | Activity (HEK293) | Activity (MCF7)
11 | Not Active | 3000 |  | CC1=CC(=O)O[C@@H]1[C@@H](O)/C=C(\C)CC[C@@H]1[C@@]2(C)CCC[C@@](C)(C=O)[C@@H]2[C@@H](O)C[C@@]1(C)O | inactive | inactive | inactive
12 | Not Active | 480 |  | CC1=CC(=O)O/C1=C\C=C(/C)CC[C@@H]1[C@@]2(C)CCC[C@@]3(C)C(O)O[C@@H](C[C@@]1(C)O)[C@H]23 (stereo not given in full) | inactive | inactive | inactive
13 | Not Active | 210000 | Active | CC1=CC(=O)O[C@@H]1[C@@H](O)/C=C(\C)CC[C@@H]1[C@@]2(C)CCC[C@]3(C)[C@@H]2[C@H](C[C@@]1(C)O)O[C@@H]3O | inactive | inactive | inactive
14 | Not Active |  |  | C=C(CC[C@@H]1[C@@]2(C)CCC[C@@](C)(CO)[C@@H]2[C@@H](O)C[C@@]1(C)O)[C@@H](O)[C@@H](O)C1OC(=O)C=C1C (stereo in doubt; 23) [listing 1 of 2 here] |  |  | 
15 | Not Active | 810 |  | CC1=CC(=O)O[C@@H]1C/C=C(\C)CC[C@@H]1[C@@]2(C)CCC[C@@](C)(C=O)[C@@H]2[C@@H](O)C[C@@]1(C)O | inactive | inactive | inactive
16 | Not Active | 960 |  | CCO[C@H]1O[C@H]2C[C@@](C)(O)[C@H](CC/C(C)=C/[C@H](O)[C@H]3OC(=O)C=C3C)[C@@]3(C)CCC[C@]1(C)[C@H]23 | inactive | inactive | inactive
17 | Not Active | 6200 |  | COC(=O)[C@]1(C)CCC[C@@]2(C)[C@H]1[C@@H](O)C[C@@](C)(O)[C@@H]2CC/C(C)=C/[C@H](O)[C@H]1OC(=O)C=C1C | inactive | inactive | inactive
18 | Not Active | 110 |  | CC1=CC(=O)O/C1=C\C=C(/C)CC[C@@H]1[C@@]2(C)CCC[C@@](C)(CO)[C@@H]2[C@@H](O)C[C@@]1(C)O | inactive | inactive | inactive
19 | Not Active |  |  | C=C(CC[C@@H]1[C@@]2(C)CCC[C@@](C)(C=O)[C@@H]2[C@@H](O)C[C@@]1(C)O)[C@@H](O)[C@@H](O)C1OC(=O)C=C1C (stereo not given in full) | inactive | inactive | inactive
20 | Not Active | 73 |  | CCO[C@H]1O[C@H]2C[C@@](C)(O)[C@H](CC/C(C)=C/C[C@H]3OC(=O)C=C3C)[C@@]3(C)CCC[C@]1(C)[C@H]23 | inactive | inactive | inactive
21 | Not Active |  |  | CC1=CC(=O)O[C@@H]1[C@@H](O)/C=C(\C)CC[C@@H]1[C@@]2(C)CCCC(C)(C)[C@@H]2[C@@H](O)C[C@@]1(C)O | inactive | inactive | inactive
22 | Not Active | 3000 |  | CC1=CC(=O)O[C@@H]1[C@@H](O)/C=C(\C)CC[C@@H]1[C@@]2(C)CCC[C@@](C)(C(=O)O)[C@@H]2[C@@H](O)C[C@@]1(C)O | inactive | inactive | inactive
23 | Not Active | 3300 |  | C=C1C[C@H](O)[C@@H]2[C@](C)(CCC[C@@]2(C)C=O)[C@H]1CC/C(C)=C/[C@H](O)[C@H]1OC(=O)C=C1C | inactive | inactive | inactive
24 | Not Active |  |  | CC1=CC(=O)O[C@@H]1[C@@H](O)/C=C(\C)CC[C@@H]1[C@@]2(C)CCC[C@@]3(C)CO[C@@H](C[C@@]1(C)O)[C@@H]32 | inactive | inactive | inactive
25 | Not Active | 4700 |  | CC1=CC(=O)O[C@@H]1[C@@H](O)/C=C(\C)CC[C@@H]1[C@@]2(C)CCC[C@@](C)(CO)[C@@H]2[C@@H](O)C[C@@]1(C)O | inactive | inactive | inactive
